From ChEMBL document CHEMBL1130165 (J Med Chem, 1997)
≈ marks a conversion by molar mass, not a printed value.

Columns and labels:
B16 = assay: Ratio of ED50 of compound to that of ED50 of paclitaxel; ED50 expressed as concentration which produces 50% inhibition of proliferation of B16 melanoma cells after 40h incubation; format: functional, Mus musculus
Outline: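 B16 melanoma cells were incubated with compound for 40 h. Each value is expressed as a ratio to the paclitaxel ED50.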

[1] = target: Tubulin beta-1 chain (Homo sapiens) (UniProt Q9H4B7); assay: Ratio of ED50 of compound to that of ED50 of paclitaxel; ED50 expressed as concentration which causes polymerization of 50% of the tubulin in microtubule assembly assay (in vitro); format: functional
Tubulin beta-1 chain (Homo sapiens), sequence (Q9H4B7 whole entry): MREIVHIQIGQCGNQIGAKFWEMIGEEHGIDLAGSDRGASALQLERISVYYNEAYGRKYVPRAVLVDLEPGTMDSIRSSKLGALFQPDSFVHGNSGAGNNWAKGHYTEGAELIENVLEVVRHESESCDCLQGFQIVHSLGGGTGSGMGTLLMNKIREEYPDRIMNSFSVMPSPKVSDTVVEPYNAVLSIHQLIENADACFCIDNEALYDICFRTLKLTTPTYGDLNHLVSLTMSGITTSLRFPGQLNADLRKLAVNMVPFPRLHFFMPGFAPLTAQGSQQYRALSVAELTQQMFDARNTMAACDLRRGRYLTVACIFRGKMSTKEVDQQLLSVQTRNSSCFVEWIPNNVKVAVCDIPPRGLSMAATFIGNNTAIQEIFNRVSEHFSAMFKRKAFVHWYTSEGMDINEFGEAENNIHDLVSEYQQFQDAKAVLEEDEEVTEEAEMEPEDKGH
Outline: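 In vitro microtubule assembly assay. […] Each compound's ED50 is expressed as a ratio to the paclitaxel ED50.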

[2] = Aqueous solubility was determined; format: physicochemical; conditions: aqueous medium (not further specified)
[3] = Ratio of solubility to that of paclitaxel solubility; format: ADME
[4] = Ratio of solubility to that of paclitaxel solubility; range 17-20; format: ADME
[5] = Aqueous solubility was determined; range 5-6; format: physicochemical; conditions: aqueous medium (not further specified)
[6] = Ratio of solubility to that of paclitaxel solubility; range 23-28; format: ADME
[7] = Aqueous solubility was determined; range 6.8-8.4; format: physicochemical; conditions: aqueous medium (not further specified)

| ED50 ratio [1] | solubility [2] | Ratio [3] | SMILES | ED50 ratio (B16) | also measured |
| --- | --- | --- | --- | --- | --- |
| 1.6 | – | – | CC(=O)O[C@@]12COC1C[C@H](O)[C@@]1(C)C(=O)[C@H](O)C3=C(C)[C@@H](OC(=O)[C@H](O)[C@@H](NC(=O)c4ccoc4)C(C)(C)C)C[C@@](O)([C@@H](OC(=O)c4ccccc4)[C@@H]12)C3(C)C (some centres undefined) | 2.3 | – |
| – | 0.5 µg/mL (≈ 0.629 µM) | 1.8 | CC(=O)O[C@@]12COC1C[C@H](O)[C@@]1(C)C(=O)[C@H](O)C3=C(C)[C@@H](OC(=O)[C@H](O)[C@@H](NC(=O)c4cccn4C)C(C)(C)C)C[C@@](O)([C@@H](OC(=O)c4ccccc4)[C@@H]12)C3(C)C (some centres undefined) | 1.2 | – |
| 1.7 | – | – | CCC(CC)C(=O)N[C@H]([C@@H](O)C(=O)O[C@H]1C[C@@]2(O)[C@@H](OC(=O)c3ccccc3)[C@H]3[C@](C)(C(=O)[C@H](O)C(=C1C)C2(C)C)[C@@H](O)CC1OC[C@]13OC(C)=O)C(C)(C)C (some centres undefined) | 26 | – |
| – | 22 µg/mL (≈ 28.1 µM) | 73 | CC(=O)O[C@@]12COC1C[C@H](O)[C@@]1(C)C(=O)[C@H](O)C3=C(C)[C@@H](OC(=O)[C@H](O)[C@@H](NC(=O)c4ccco4)C(C)(C)C)C[C@@](O)([C@@H](OC(=O)c4ccccc4)[C@@H]12)C3(C)C (some centres undefined) | 2.1 | – |
| – | 4.7 µg/mL (≈ 5.89 µM) | 16 | CC(=O)O[C@@]12COC1C[C@H](O)[C@@]1(C)C(=O)[C@H](O)C3=C(C)[C@@H](OC(=O)[C@H](O)[C@@H](NC(=O)c4ccsc4)C(C)(C)C)C[C@@](O)([C@@H](OC(=O)c4ccccc4)[C@@H]12)C3(C)C (some centres undefined) | 1.2 | – |
| – | 24 µg/mL (≈ 31.2 µM) | 80 | CC(=O)O[C@@]12COC1C[C@H](O)[C@@]1(C)C(=O)[C@H](O)C3=C(C)[C@@H](OC(=O)[C@H](O)[C@@H](NC(=O)C4CCC4)C(C)(C)C)C[C@@](O)([C@@H](OC(=O)c4ccccc4)[C@@H]12)C3(C)C (some centres undefined) | 3 | – |
| – | 2.8 µg/mL (≈ 3.54 µM) | 9.3 | CC(=O)O[C@@]12COC1C[C@H](O)[C@@]1(C)C(=O)[C@H](O)C3=C(C)[C@@H](OC(=O)[C@H](O)[C@@H](NC(=O)c4ccccc4)C(C)(C)C)C[C@@](O)([C@@H](OC(=O)c4ccccc4)[C@@H]12)C3(C)C (some centres undefined) [BUTITAXEL] | 7.5 | – |
| – | 1 µg/mL (≈ 1.21 µM) | – | CC(=O)O[C@@]12COC1C[C@H](O)[C@@]1(C)C(=O)[C@H](O)C3=C(C)[C@@H](OC(=O)[C@H](O)[C@@H](NC(=O)/C=C/c4cccs4)C(C)(C)C)C[C@@](O)([C@@H](OC(=O)c4ccccc4)[C@@H]12)C3(C)C (some centres undefined) | – | – |
| – | 6.7 µg/mL (≈ 8.25 µM) | 23 | CC(=O)O[C@@]12COC1C[C@H](O)[C@@]1(C)C(=O)[C@H](O)C3=C(C)[C@@H](OC(=O)[C@H](O)[C@@H](NC(=O)Cc4cccs4)C(C)(C)C)C[C@@](O)([C@@H](OC(=O)c4ccccc4)[C@@H]12)C3(C)C (some centres undefined) | 3.3 | – |
| 0.45 | – | – | CC(=O)O[C@@]12CO[C@@H]1C[C@H](O)[C@@]1(C)C(=O)[C@H](O)C3=C(C)[C@@H](OC(=O)[C@H](O)[C@@H](NC(=O)OC(C)(C)C)c4ccccc4)C[C@@](O)([C@@H](OC(=O)c4ccccc4)[C@H]21)C3(C)C.O.O.O [DOCETAXEL] | 0.41 | Ratio [4]: 20; solubility [5]: 6 µg/mL |
| 1.7 | – | – | CCCOC(=O)N[C@H]([C@@H](O)C(=O)O[C@H]1C[C@@]2(O)[C@@H](OC(=O)c3ccccc3)[C@H]3[C@](C)(C(=O)[C@H](O)C(=C1C)C2(C)C)[C@@H](O)CC1OC[C@]13OC(C)=O)C(C)(C)C (some centres undefined) | 1.5 | – |
| – | 0.5 µg/mL (≈ 0.646 µM) | 1.7 | CC(=O)O[C@@]12COC1C[C@H](O)[C@@]1(C)C(=O)[C@H](O)C3=C(C)[C@@H](OC(=O)[C@H](O)[C@@H](NC(=O)OC(C)C)C(C)(C)C)C[C@@](O)([C@@H](OC(=O)c4ccccc4)[C@@H]12)C3(C)C (some centres undefined) | 1.2 | – |
| – | 33 µg/mL (≈ 41.9 µM) | 110 | CC(=O)O[C@@]12COC1C[C@H](O)[C@@]1(C)C(=O)[C@H](O)C3=C(C)[C@@H](OC(=O)[C@H](O)[C@@H](NC(=O)OC(C)(C)C)C(C)(C)C)C[C@@](O)([C@@H](OC(=O)c4ccccc4)[C@@H]12)C3(C)C (some centres undefined) | 0.4 | – |
| 0.42 | – | – | CC(=O)O[C@@]12COC1C[C@H](O)[C@@]1(C)C(=O)[C@H](O)C3=C(C)[C@@H](OC(=O)[C@H](O)[C@@H](NC(=O)c4cccs4)C(C)(C)C)C[C@@](O)([C@@H](OC(=O)c4ccccc4)[C@@H]12)C3(C)C (some centres undefined) | 0.53 | Ratio [6]: 28; solubility [7]: 8.4 µg/mL (≈ 10.5 µM) |
| – | 45 µg/mL (≈ 56.4 µM) | 150 | CC(=O)O[C@@]12COC1C[C@H](O)[C@@]1(C)C(=O)[C@H](O)C3=C(C)[C@@H](OC(=O)[C@H](O)[C@@H](NC(=O)C4CCCCC4)C(C)(C)C)C[C@@](O)([C@@H](OC(=O)c4ccccc4)[C@@H]12)C3(C)C (some centres undefined) | 3.8 | – |
| 1.5 | – | – | CC(=O)O[C@@]12COC1C[C@H](O)[C@@]1(C)C(=O)[C@H](O)C3=C(C)[C@@H](OC(=O)[C@H](O)[C@@H](NC(=O)C4CCCC4)C(C)(C)C)C[C@@](O)([C@@H](OC(=O)c4ccccc4)[C@@H]12)C3(C)C (some centres undefined) | 1.4 | – |
| – | 4 µg/mL (≈ 4.93 µM) | 13 | CC(=O)O[C@@]12COC1C[C@H](O)[C@@]1(C)C(=O)[C@H](O)C3=C(C)[C@@H](OC(=O)[C@H](O)[C@@H](NC(=O)c4ccc(C)s4)C(C)(C)C)C[C@@](O)([C@@H](OC(=O)c4ccccc4)[C@@H]12)C3(C)C (some centres undefined) | 32 | – |
| 1.4 | – | – | CC(=O)O[C@@]12COC1C[C@H](O)[C@@]1(C)C(=O)[C@H](O)C3=C(C)[C@@H](OC(=O)[C@H](O)[C@@H](NC(=O)c4sccc4C)C(C)(C)C)C[C@@](O)([C@@H](OC(=O)c4ccccc4)[C@@H]12)C3(C)C (some centres undefined) | 1.3 | – |
| – | – | 1 | CC(=O)O[C@H]1C(=O)[C@@]2(C)[C@H]([C@H](OC(=O)c3ccccc3)[C@]3(O)C[C@H](OC(=O)[C@H](O)[C@@H](NC(=O)c4ccccc4)c4ccccc4)C(C)=C1C3(C)C)[C@]1(OC(C)=O)CO[C@@H]1C[C@@H]2O [PACLITAXEL] | 1 | – |
| – | 45 µg/mL (≈ 59.5 µM) | 150 | CC(=O)O[C@@]12COC1C[C@H](O)[C@@]1(C)C(=O)[C@H](O)C3=C(C)[C@@H](OC(=O)[C@H](O)[C@@H](NC(=O)C4CC4)C(C)(C)C)C[C@@](O)([C@@H](OC(=O)c4ccccc4)[C@@H]12)C3(C)C (some centres undefined) | 2.1 | – |
| 2.3 | – | – | CCCCCCOC(=O)N[C@H]([C@@H](O)C(=O)O[C@H]1C[C@@]2(O)[C@@H](OC(=O)c3ccccc3)[C@H]3[C@](C)(C(=O)[C@H](O)C(=C1C)C2(C)C)[C@@H](O)CC1OC[C@]13OC(C)=O)C(C)(C)C (some centres undefined) | 12 | – |
| – | 9.7 µg/mL (≈ 12.8 µM) | 32 | CCOC(=O)N[C@H]([C@@H](O)C(=O)O[C@H]1C[C@@]2(O)[C@@H](OC(=O)c3ccccc3)[C@H]3[C@](C)(C(=O)[C@H](O)C(=C1C)C2(C)C)[C@@H](O)CC1OC[C@]13OC(C)=O)C(C)(C)C (some centres undefined) | 3.4 | – |
